Source: PubChem
Calb FLC: C. albicans growth modulation with fluconazole; C. albicans CaCi-2 (fluconazole-resistant clinical isolate) + fluconazole, Alamar Blue growth, 48 h; growth inhibition, % (no concentration beside the values); actives 0.57% (n = 300,000); AID 1979;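 active means growth inhibition above about 58% in most replicates, limit read from the data, passing the limit was not always enough; inconclusive means exactly half the replicates above a set limit; inactive means most replicates below a set limit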;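 further: all wells also contain fluconazole at 8 µg/ml as a sub-toxic cotreatment; 0% = median of DMSO wells and 100% = median of geldanamycin control wells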
T cruzi repl: blocks replication of Trypanosoma cruzi. inhibition, % (test concentration not listed). T. cruzi beta-gal in NIH3T3, luminescence, 90 h. actives 1.4% (n = 300,000). AID 1885;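 active means mean inhibition across valid replicates above about 55%, limit read from the data; inconclusive means mean below that limit but half or more replicates reach it; inactive means mean below it, under half of replicates reach it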;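 further: signal also drops with host cell toxicity which is not excluded here; 0% = plate median of DMSO wells and 100% = zero luminescence signal; higher percent means less beta-gal luminescence so fewer parasites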
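System: Mouse NIH/3T3 fibroblasts infected with β-gal-expressing T. cruzi Tulahuen C4 | Quantity: NIH/3T3 cells, 5,000 per well | Reagent: 5000 reporter trypomastigotes per well | Dosing: Compound pinned at 50 nL/well, DMSO | Schedule: 3 h host attachment, then at least 90 h co-culture | Detection: GalScreen luminescence, 60 min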
Beta apoptosis: beta cell apoptosis inhibition; INS-1E cytokine-induced death, ATP luminescence, 48 h; percent of positive-control rescue, neutral wells zero; protection from apoptosis, % (test concentration not listed); actives 0.8% (n = 300,000);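 active means Every replicate reaches about 75%, or at least half do and their mean reaches it too, limit read from the data; inconclusive means At least half of replicates reach the limit but their mean does not; inactive means Under half of replicates reach the limit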;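 further: 0% = cytokine-treated negative control wells and 100% = positive control rescue; higher means more ATP so stronger rescue from cytokine killing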
CSC inhib: cancer stem cell inhibition; actives 1.1% (n = 300,000); cancer stem cell-like cells viability, luminescence; inhibition, % at 7.5 µM; in the data active means inhibition above about 75%; inconclusive means no clear call, values can overlap the other calls; tested in HMLE shEcad cells
SKKanGAS inh: SKKanGAS growth inhibition. S. pyogenes SKKanGAS, kanamycin growth, BacTiter-Glo, 6 h. inhibition, % at 7.5 µM. actives 1.3% (n = 300,000). AID 1662;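 active means mean replicate score, as percent of positive control median, at least 50; inconclusive means mean below 50 but one replicate at or above 50; inactive means mean and every replicate below 50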;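 further: strain carries kanamycin resistance gene driven by streptokinase promoter and grows in 40 µg/ml kanamycin; loss of luminescence reflects streptokinase promoter inhibition or plain growth inhibition; 0% = median of DMSO wells and 100% = positive control at its reference dose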
Mdm2 MdmX PPI: inhibitors of human Mdm2/MdmX interaction; O15151+Q00987; SaOS-2 split-luciferase Mdm2/MdmX complementation, luminescence; inhibition, % at 8 µM; actives 3% (n = 330,000); AID 485346;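 active means inhibition of at least 50% at 8 µM in the primary screen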
Target sequence (O15151 whole entry, looked up): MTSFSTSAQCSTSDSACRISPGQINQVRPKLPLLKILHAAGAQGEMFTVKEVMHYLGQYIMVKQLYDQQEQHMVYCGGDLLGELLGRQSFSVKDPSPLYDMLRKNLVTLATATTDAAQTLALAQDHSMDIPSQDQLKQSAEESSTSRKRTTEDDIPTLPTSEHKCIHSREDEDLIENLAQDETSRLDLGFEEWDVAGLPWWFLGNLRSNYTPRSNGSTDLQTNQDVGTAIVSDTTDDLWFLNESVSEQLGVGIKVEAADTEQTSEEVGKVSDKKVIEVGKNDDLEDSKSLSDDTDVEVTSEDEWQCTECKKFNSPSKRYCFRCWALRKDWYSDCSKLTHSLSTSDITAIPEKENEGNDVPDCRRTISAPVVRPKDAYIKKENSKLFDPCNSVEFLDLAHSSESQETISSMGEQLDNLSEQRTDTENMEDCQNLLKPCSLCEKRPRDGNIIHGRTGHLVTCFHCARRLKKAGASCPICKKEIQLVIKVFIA
Target sequence (Q00987 whole entry, looked up): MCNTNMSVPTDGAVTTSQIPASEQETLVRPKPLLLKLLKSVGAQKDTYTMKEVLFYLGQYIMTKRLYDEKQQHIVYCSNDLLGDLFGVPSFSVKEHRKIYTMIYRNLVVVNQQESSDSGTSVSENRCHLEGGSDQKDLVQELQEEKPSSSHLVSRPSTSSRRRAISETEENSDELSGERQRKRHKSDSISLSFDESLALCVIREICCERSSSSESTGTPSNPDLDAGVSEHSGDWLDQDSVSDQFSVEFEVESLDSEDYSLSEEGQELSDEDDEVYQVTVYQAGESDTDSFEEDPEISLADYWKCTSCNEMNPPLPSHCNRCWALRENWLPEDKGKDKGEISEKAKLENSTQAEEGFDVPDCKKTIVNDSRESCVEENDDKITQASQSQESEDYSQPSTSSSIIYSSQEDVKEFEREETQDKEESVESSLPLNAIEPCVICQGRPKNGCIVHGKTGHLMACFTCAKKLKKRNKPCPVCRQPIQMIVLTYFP
Mdm2 MdmX conf: human Mdm2/MdmX binding inhibition, confirmed. shares compounds with Mdm2 MdmX PPI. luminescent assay. inhibition, % at 8 µM. actives 55% (n = 10,000); in the data active means inhibition above about 40%
FLuc counter: inhibits full-length luciferase, flagging false Mdm2/MdmX hits | AID 504607 | inhibition, % at 8 µM | shares compounds with Mdm2 MdmX PPI | SaOS-2 full-length luciferase counterscreen, luminescence | actives 77% (n = 6,200);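 active means mean inhibition at 8 µM reaching about 37%, which flags the compound as non-specific, limit read from the data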;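 further: p53-null SaOS-2 cells with luciferase driven by a doxycycline-inducible promoter; compound on cells about two nights before reading with doxycycline added after day one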
Starred values were filed as active, the others as inactive; ? = inconclusive; nt = not tested or not shown. Most compounds without a hit are left out; they make up all but 5.7% or so of the library.

SMILES	Calb FLC	T cruzi repl	Beta apoptosis	CSC inhib	SKKanGAS inh	Mdm2 MdmX PPI	Mdm2 MdmX conf	FLuc counter
COCc1cc(C)nc(OCC(=O)N/N=C/c2ccc(C)o2)c1C#N	-2.0	2.2	-2.8	-14.2	1.9	16.2	nt	nt
CCCN(CC(=O)Nc1ccccc1OC)C(=O)c1ccc2c(c1)NC(=O)C(C)S2 (configuration not stated)	nt	nt	-2.2	nt	nt	6.7	nt	nt
COc1ccc(NC(=S)NC23CC4CC(CC(C4)C2)C3)cc1OC	-2.4	-0.3	50.1	4.5	-0.5	19.0	nt	nt
C[C@H](O)[C@@]1(O)CC[C@H]2[C@@H]3CC[C@@H]4C[C@H](O)CC[C@]4(C)[C@H]3CC[C@@]21C	-7.3	-16.2	-0.2	-10.0	1.4	4.9	nt	nt
COc1ccc(C)c2sc(NC(=O)CCS(=O)(=O)c3ccccc3)nc12	?	3.5	4.0	-0.5	12.2	77.0*	68.8*	45.2*
Cc1ccc(S(=O)(=O)N(C)C)cc1NC(=O)C1CCCN(C(=O)c2ccc(Cl)cc2)C1 (configuration not stated)	2.8	0.8	5.9	-14.1	-5.0	-11.4	nt	nt
O=C(CCN1C(=O)S/C(=C\C=C\c2ccccc2)C1=O)Nc1ccc(O)cc1	-8.4	-17.7	-4.9	-9.3	4.8	-62.5	nt	nt
C=CCn1c(O)c(C2=c3ccccc3=NC2=O)s/c1=N/c1nccs1	3.4	-20.8	2.7	-5.7	-38.3	79.4*	22.8	nt
COc1ccc2oc(C(=O)OCC(=O)N(C)c3c(N)n(Cc4ccccc4)c(=O)[nH]c3=O)c(C)c2c1	-2.8	2.1	nt	2.8	0.0	-24.3	nt	nt
Cc1cc(C(=O)CSc2nnc(-c3ccccc3)n2-c2ccccc2)c(C)n1-c1ncn[nH]1	-4.2	9.7	-2.9	-11.5	3.4	2.2	nt	nt
O=C(OCn1ncc(Cl)c(Cl)c1=O)c1cccc(C(F)(F)F)c1	98.0*	54.3	6.8	23.0	5.3	82.4*	100.2*	52.3*
COc1ccc(-c2cc(-c3cccs3)c(C#N)c(SCC(=O)NCc3ccccc3)n2)cc1	-6.3	3.2	18.7	5.4	0.7	61.5*	12.1	nt
CC1CC(N(C(=O)c2ccc(Cl)cc2)c2ccccc2)c2ccccc2N1C(=O)c1ccco1 (configuration not stated)	4.4	43.5	16.5	21.5	9.2	50.2*	30.7	nt
COc1ccc(C2=Nn3c(nnc3-c3ccccc3F)SC2)cc1OCC1CC1	nt	nt	17.9	56.9	nt	83.6*	61.5*	37.0*
C=CCN1C(=O)c2ccccc2Sc2ccc(C(=O)NCC(OC)OC)cc21	-0.9	-0.8	-8.6	-3.6	-1.9	-0.8	nt	nt
COn1c2c(c3c4nonc4ccc31)CCCC2	8.0	7.2	-14.8	-20.6	5.9	58.6*	47.1*	55.3*
O=C(c1ccc(O)c(Cl)c1)N1CCN(S(=O)(=O)c2ccccc2)CC1	10.6	-2.6	4.1	nt	1.7	16.3	nt	nt
COc1ccc(S(=O)(=O)N2CCCCCC2)cc1NC(=O)c1c2c(nc3ccccc13)CCN(Cc1ccccc1)C2	35.5	52.9	13.0	-2.2	6.0	1.0	nt	nt
COc1ccc(-n2nc(C(=O)NCC(=O)NC(C)C)c3ccccc3c2=O)c(OC)c1	6.2	-12.2	-7.1	-3.9	0.4	-4.4	nt	nt
COC(=O)CNC(=O)CNC(=O)c1nn(-c2ccc(OC)c(OC)c2)c(=O)c2ccccc12	-5.2	-3.9	-13.6	1.6	1.5	0.0	nt	nt
CN(C)c1ccc(C(C(=O)NC2CCCCC2)N(Cc2ccco2)C(=O)c2snc(C(N)=O)c2N)cc1 (configuration not stated)	-2.0	22.1	2.6	10.3	4.2	51.1*	37.5	92.5*
Cc1nnnn1/C(=C\c1ccccc1)C(=O)OCC(=O)NC(C)(C)C	-14.0	-0.3	-13.9	-12.4	-0.9	37.1	nt	nt
Cc1nc(NC(=O)/C=C/c2ccccc2)sc1C(=O)Nc1ccc(Cl)cc1	26.8	45.4	2.8	-10.7	3.8	50.5*	39.6	53.4*
C/C(=N\NC(=O)c1c(Cl)c(C)nn1C)c1ccc(NC(=O)C2CCC2)cc1	2.9	23.5	12.0	32.6	1.2	56.0*	75.1*	66.9*
CC#CCN(Cc1ccco1)C(=O)c1ccc(OC2CCN(Cc3ccccn3)CC2)cc1	2.4	10.2	0.2	2.8	-1.4	10.5	nt	nt
SMILES	Calb FLC	T cruzi repl	Beta apoptosis	CSC inhib	SKKanGAS inh	Mdm2 MdmX PPI	Mdm2 MdmX conf	FLuc counter
O=C(c1ccccc1)n1c(=O)c(F)cn(COCCBr)c1=O	9.1	-2.2	-5.1	-5.3	2.3	14.5	nt	nt
CC1=C/C(=N\OS(=O)(=O)c2ccccc2)C(C)=CC1=O	nt	nt	112.1*	118.4*	nt	96.3*	83.8*	53.2*
O=C(CN1C(=O)S/C(=C\C=C\c2ccccc2)C1=O)Nc1cccc(O)c1	?	-18.5	23.3	93.0*	8.4	99.3*	-3.5	nt
O=C(N/N=C/c1cn(-c2ccccc2)nc1-c1cccs1)c1ccc(Cl)cc1	-13.7	16.9	48.5	-6.9	20.0	51.7*	31.1	nt
Oc1ccccc1N=Cc1c(O)ccc2ccccc12	-12.7	-28.4	nt	nt	19.7	11.9	nt	nt
COc1ccc(CCNC(=O)COC(=O)c2cc(S(=O)(=O)N3CCCC3)ccc2O)cc1	nt	nt	nt	nt	nt	18.5	nt	nt
Cc1ccccc1NC(=O)c1cc(C(=O)c2cc(Cl)ccc2O)cn(-c2ccccc2C)c1=O	20.0	1.6	72.9	9.1	25.3	78.4*	70.6*	49.6*
CCc1ccc(N2C(=O)C(Cl)=C(Nc3ccc(C(=O)N4CCCC4)cc3)C2=O)cc1	nt	nt	-14.1	nt	nt	95.4*	95.1*	38.8*
COCCN(CCOC)C(=O)c1cc2sc3ccccc3c2s1	-0.1	16.1	1.7	-6.0	-3.2	7.6	nt	nt
Cc1c(Cc2ccc3c(c2)OCO3)sc(NC(=O)C(C)(C)C)c1C#N	-1.2	-6.0	-2.2	47.6	2.8	57.6*	36.0	nt
CCOC(=O)c1nnn2c1nc(Nc1cccc(C(F)(F)F)c1)c1ccccc12	-2.9	5.5	57.6	9.8	3.6	82.1*	30.5	nt
Cc1cccc(C(O)(C(=O)NNc2ccc3ccccc3n2)c2cccc(C)c2)c1	-4.0	-16.8	2.2	nt	17.7	53.2*	31.1	nt
O=C1Nc2cc(C(=O)NCCN3CCCCCC3)ccc2S/C1=C\c1ccccc1	1.2	17.2	1.5	-5.0	0.7	80.8*	18.6	nt
O=C(Nc1ccc2c(c1)CCCN2C(=O)c1ccco1)c1cc([N+](=O)[O-])ccc1Cl	1.3	-25.7	5.7	-17.1	2.2	81.9*	82.3*	67.5*
CCOC(=O)c1c(NC(=O)CN2CCN(C(=O)c3ccco3)CC2)sc2c1CCCC2	102.7*	30.5	0.5	19.8	34.9	56.3*	15.1	nt
COCC1CCCCN1Cc1cn[nH]c1-c1ccc(OC)cc1OC (configuration not stated)	-31.7	-1.3	-1.7	-13.3	-3.5	44.7	nt	nt
CC(=O)N[C@@H]1[C@@H](O)[C@@H]2OC(c3ccccc3)OC[C@H]2O[C@@H]1N=[N+]=[N-] (some centres not stated)	3.5	-9.7	nt	-15.1	-3.3	9.0	nt	nt
